Compound activity deposited in PubChem BioAssay by several laboratories.
C8 TRAIL sens = viability loss with TRAIL in NB7+C8 cells, primary screen, TRAIL sensitizer project, cell-based, ATPlite luminescence | inhibition (viability loss, TRAIL sensitization), % at 10 µM | actives 1% (n = 360,000) | AID 624354, 2012;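 active = compounds causing at least 50% loss of cell viability in the single-dose screen, relative to plate controls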
STAT1 inh = STAT1 signaling inhibitors, primary screen, cell-based, HTS, luciferase reporter; NIH 3T3 STAT1-luciferase reporter, IFN-gamma, luminescence; inhibition, % at 5.5 µM; actives 0.35% (n = 200,000);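 active = inhibition above a set limit, the mean inhibition across all tested compounds plus 3 SD, cut at about 34% in these data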
STAT3 blocker = IL-6 driven STAT3 reporter inhibitors, primary screen, U3A cells, luciferase, luminescence, MLSCN library; IL-6 STAT3-luciferase reporter; host cell line lacks STAT1; inhibition, % at 5.5 µM; actives 0.89% (n = 190,000); AID 862, 2007;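 active = inhibition above the mean inhibition across all screened compounds plus 3 SD, cut at about 44% in these data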
PPC-1+TRAIL kill = compounds killing PPC-1 cancer cells with TRAIL present, primary screen, TRAIL potentiator project, ATPLite luminescence, uHTS. PPC-1 cells + TRAIL, ATPLite viability luminescence. cell killing (% activity), % at 4 µM or 5 µM. actives 0.41% (n = 220,000);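 active = cell killing above 50% in the first pass at 4 µM, then a duplicate retest at 5 µM averaging 50% or more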
STAT3 activator = IL-6 driven STAT3 reporter potentiators, primary screen, U3A cells, luciferase, luminescence, MLSCN library. actives 0.91% (n = 190,000). activation (% of control), % at 5.6 µM. IL-6 STAT3-luciferase reporter; 100% = signal with IL-6 EC80 alone. AID 871, 2007;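 active = activation above the screen-wide mean of compound activation plus 3 SD, cut at about 130% in these data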
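Material: human STAT1-deficient U3A cells with stable STAT3-luciferase reporter / Probe or stimulus: IL-6 stimulus at 33 ng/mL final / Schedule: 1 h compound pre-exposure, 6 h IL-6 stimulation, 37 °C / Technique: luminescence / Read-out basis: percent of IL-6-only median luminescence / Control set: IL-6-only high control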
Numbers stand for hits; 0 = inactive; - = no result shown. Sampled rows, rich in hits. Any-hit rate of the full collection: about 1.8%.

SMILES	C8 TRAIL sens	STAT1 inh	STAT3 blocker	PPC-1+TRAIL kill	STAT3 activator
Nc1ncnc2c1ncn2[C@@H]1O[C@H](CNCc2ccccc2OCc2ccc(Cl)cc2Cl)[C@@H](O)[C@H]1O	0	-	-	-	-
CC(C)(C)c1ccc(NC(=O)C2=CN3CCS(=O)(=O)N=C3C=C2)cc1	0	-	-	-	-
Cc1ccc(-c2ccccc2NC(=O)CCl)o1	48	0	0	0	0
COCCN(C(=O)COC(=O)CCC1CCCC1)c1c(N)n(Cc2ccccc2)c(=O)[nH]c1=O	0	-	-	-	-
Cc1cc(NC2=CC(=O)C(=O)c3ccccc32)no1	72	-	-	-	-
Cc1cc(NC(=O)c2cncc(Br)c2)ccc1NC(=O)c1cc2ccccc2o1	60	-	-	-	-
CCCCCCCCN1C(=O)[C@H](CC(=O)N2CCSCC2)C[C@@]2(C(=O)OC)CC(C)(C)CC=C12	0	-	-	-	-
CCCCCNCc1ccc(Cl)cc1	0	0	0	0	0
FC(F)(F)c1cc(CCN2CCNC[C@@H]2CC2CCCCC2)cc(C(F)(F)F)c1	67	-	-	-	-
CC1(C(=O)NS(=O)(=O)c2ccc3c(c2)CCO3)CCN1C(=O)c1ccccc1CCc1ccccc1 (stereo not given)	0	-	-	-	-
CCCN(CCC)c1ccc(/C=C/c2ccc3cc(OCC)ccc3n2)cc1	0	-	-	0	-
Cc1ccc(NC(=O)c2ccc(COc3ccccc3[N+](=O)[O-])o2)nc1	0	-	-	-	-
Brc1cccc(-c2n[nH]c(-c3ccccc3)n2)c1	0	0	0	0	152
Cc1ccc(-n2nc(C)cc2NC(=O)CC#N)cc1	0	0	0	0	0
O=C(COc1ccc(Cl)cc1Cl)Nc1ccccc1F	58	-	-	-	-
Cc1[nH]n(-c2nc(-c3ccc(Cl)cc3)cs2)c(=O)c1N=Nc1ccc(O)cc1	80	0	0	0	0
N/C(=N\OC(=O)c1ccccc1)C(Cc1ccccc1)C(=O)NOC(=O)c1ccccc1 (stereo not given)	89.4	-	-	-	-
COc1ccc(-c2cc(C(=O)N3CCN(c4ccccc4O)CC3)c3ccccc3n2)cc1	63	-	-	-	-
Cc1csc(NC(=O)c2cc3ccccc3o2)n1	65	-	-	-	-
Cc1cc(C)c(C#N)c(SCC(O)COc2ccc(Br)cc2)n1 (stereo not given)	0	-	-	-	-
Cc1ccc(-c2nnc(NC(=O)c3ccco3)s2)cc1	68	-	-	-	-
CC(C)c1ccc(NC(=O)CSc2ncccc2C(=O)Oc2cccc([N+](=O)[O-])c2)cc1	67	0	0	0	0
NS(=O)(=O)c1ccc(NC(=O)c2ccc(S(=O)(=O)N3CCCCCC3)cc2)cc1	0	-	-	-	-
CC(NS(=O)(=O)c1ccccc1)C1COc2ccccc2O1 (stereo not given)	0	0	0	0	0
CCCNC(=O)C1(C)CCN1C(=O)c1cc(C)n(C)n1 (stereo not given)	0	-	-	-	-
SMILES	C8 TRAIL sens	STAT1 inh	STAT3 blocker	PPC-1+TRAIL kill	STAT3 activator
O=C(COc1ccc2c(c1)CCC2)NCc1cccc(Cl)c1	0	0	0	0	0
COc1cccc(C(C)(O)c2nc(-c3ccc(N(C)C)cc3)cs2)c1 (stereo not given)	0	-	-	-	-
CCOc1ccc2nc(NC(=O)CN3CCC(n4nnc5cc(C(F)(F)F)ccc54)CC3)sc2c1	56.0	0	0	0	0
O=C(CCl)N(c1ccccc1)C1CCCCC1	95	0	0	0	0
COc1ccc(-c2csc(NC(=O)C3CCN(c4ncnc5sc(C)c(C)c45)CC3)n2)cc1OC	69	-	-	-	-
COc1ccc(CN2C(=O)C(CC(=O)NCC3CCCCC3)CC(C(=O)N(C)C)=C2C)cc1 (stereo not given)	0	-	-	-	-
c1ccc2c(-c3csc(-c4ccncc4)n3)c[nH]c2c1	0	0	0	-	144.0
O=[N+]([O-])c1cccc(C(=Nc2ccccc2)NO)c1	0	0	0	0	0
CN(C)S(=O)(=O)c1ccc(C(=O)Nc2nnc(SCC(=O)NCC3CCCO3)s2)cc1 (stereo not given)	55	-	-	-	-
CC(C)(c1ccccc1)c1ccc(OCc2ccc(C(=O)O)o2)cc1	0	-	-	-	-
COc1ccc(-c2c(-c3cc(OC)cc(OC)c3)n(C)c3ccc(Br)cc23)cc1	0	-	-	-	-
O=Cc1c(-c2ccccc2)cc2oc3ccccc3cc1-2	51.4	-	-	-	-
COc1ccc(OC)c(N(CCN2C(=O)c3ccccc3C2=O)C(=O)CCl)c1	94.3	-	-	-	-
CCCCCCC[N+](CC)(CC)CCCCc1ccc(Cl)cc1	57	-	-	-	-
C=CCOc1ccc(/C=C/C(C)=N\O)cc1	61	0	0	0	0
O=C(NC1CCCCC1)C1Cc2ccccc2CN1S(=O)(=O)c1ccc(F)cc1 (stereo not given)	0	0	0	0	0
CC1CCN(C(=O)c2ccc3c(c2NCCO)C(=O)c2ccccc2C3=O)CC1	0	0	0	0	0
Cc1ccc(NC2=CC(=O)C(=O)c3ccccc32)cc1	91	0	0	0	0
O=C(Nc1cccc(-c2ccc(N3CCCCC3)nn2)c1)c1ccc(Br)o1	78	-	-	-	-
O=C(NC1CCCCC1)c1[nH]c(C(F)(F)F)nc1-c1ccccc1	0	-	-	-	-
O=C(NC(=S)Nc1ccccn1)c1ccccc1	69	-	-	0	-
O=c1c2ccccc2nc2n1CC/C2=C\c1ccccc1[N+](=O)[O-]	-	0	0	0	157.3
CCC(C(=O)O/N=C(\N)c1ccc(Cl)cc1)c1ccccc1 (stereo not given)	0	0	0	0	0
O=C(Nc1cccc(-c2ccc(N3CCCCC3)nn2)c1)C(F)(F)F	89	-	-	-	-
O=c1cc(-c2ccccc2)oc2ccc3ccccc3c12	88	-	-	-	-
Cc1ccccc1C(=O)N1CCC[C@H]1C(=O)N1CCC[C@H]1C(=O)NCc1ccccn1	0	-	-	-	-
